Results on eight compounds are retold here after ChEMBL document CHEMBL1153572, “Synthesis and antinociceptive activity of capsinoid derivatives” (Eur J Med Chem, 2009).

Data set [1] deals with Mus musculus. The experiment in a line: Antinociceptive activity against acetic acid-induced writhing in sc dosed KM mouse for 30 mins. The format is functional. The note with it: 0.5 h. In outline: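 Mice, half male and half female, 8 per group, in cages at 23 ± 2 °C, 40–60% humidity and a 12 h light/dark cycle. Compounds were dissolved in 10% Tween-80 (aq) as twofold serial dilutions and given sc as a single 0.2 mL dose, with vehicle control. After 20 min, 0.2 mL of 0.7% acetic acid was given ip. Writhes were counted for 30 min. ED50 reported with 95% C.L.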
For orientation: An intraperitoneal irritant provokes the stretching counted in writhing tests.

Data set [2] is filed under the species Mus musculus. The experiment in a line: Toxicity in KM mouse assessed as moderate pain producing potency for 30 mins by wiping test. The format is organism-based. Particulars: in vivo, 0.5 h. The procedure, abridged:
(§1)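 Eye-drop test. Twofold dilutions were dropped into the right eye, with vehicle in the left eye as control. Protective movements (scratching, wiping the eye with the foreleg) were counted for 30 min. Six animals per concentration, half male and half female. A dose–response curve was built from group means, and MPP was taken as the concentration giving 32 scratches.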

The species entered for data set [3] is Mus musculus. As to the kind of experiment: Toxicity in KM mouse assessed as number of protective movements for 30 mins by wiping test. The format is organism-based. The note with it: in vivo, 0.5 h. In outline: as §1
The species entered for data set [4] is Mus musculus. As to the kind of experiment: Toxicity in KM mouse assessed as relative pungent potency for 30 mins by wiping test relative to capsaicin. Particulars: in vivo, 0.5 h. The format is organism-based. In outline:
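RPP was derived from MPP values read off the eye-drop dose–response curve (movements counted for 30 min, 6 animals per concentration). It was scaled to the pain-producing potency of capsaicin, set as 1000.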

The subject of data set [5] is Mus musculus. The experiment in a line: Antinociceptive activity against acetic acid-induced writhing in sc dosed KM mouse for 30 mins relative to indomethacin. The format is functional. The procedure, abridged: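 Writhing ED50 from sc dosing (8 mice per group, 10% Tween-80 vehicle, 0.7% acetic acid ip 20 min after dosing, writhes counted for 30 min) expressed as a potency ratio relative to indomethacin run in parallel.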

As to `CCCCCCCCCC(=O)OCc1ccc(OCCCCCC)c(OC)c1`, it took a dose of 1.84 mg/kg to reach the 50% effect level in the data set on Mus musculus [1] (ED50). Besides, the Activity result is listed as “Non-toxic” in the data set listed under Mus musculus [2], 11 in the data set listed under Mus musculus [3] and “Non-toxic” in the data set filed under Mus musculus [4]. Moreover, the Ratio in the data set with Mus musculus [5] was found to be 5.89.

Regarding `CCCCCCCCCC(=O)OCc1ccc(OCCCC)c(OC)c1`, in the data set on Mus musculus [1], the ED50 (in general, the dose at which the effect has come halfway, by size or by number of responders) was 3.16 mg/kg. In addition, the Activity result is “Non-toxic” in the data set listed under Mus musculus [2], 8 in the data set filed under Mus musculus [3] and “Non-toxic” in the data set listed under Mus musculus [4]. Moreover, the Ratio with Mus musculus [5] was 3.19.

In turn, `CCCCCCCCCC(=O)OCc1ccc(OCC)c(OC)c1` yielded an ED50 in the data set with Mus musculus [1] of 3.92 mg/kg. The Activity entry in the data set listed under Mus musculus [2] is “Non-toxic”; in the data set listed under Mus musculus [3] it was 4; in the data set listed under Mus musculus [4], “Non-toxic”. For the same compound, the Ratio in the data set with Mus musculus [5] was determined as 2.57.

Regarding `COc1cc(CNC(=O)CCCC/C=C/C(C)C)ccc1O` [CAPSAICIN], the Activity in the data set filed under Mus musculus [2] was 0.099 mg/mL.

For `COc1ccc2c(c1)c(CC(=O)O)c(C)n2C(=O)c1ccc(Cl)cc1` [INDOMETHACIN], the Ratio in the data set with Mus musculus [5] stood at 1.

Regarding `CCCCCCCC(=O)OCc1ccc(O)c(OC)c1` [VANILLYL CAPRYLATE], the ED50 with Mus musculus [1] was 12.6 mg/kg. Besides, the Activity entry was “Non-toxic” in the data set filed under Mus musculus [2], 28 in the data set listed under Mus musculus [3] and “Non-toxic” in the data set filed under Mus musculus [4]. Besides, in the data set on Mus musculus [5], the Ratio is listed as 0.8.

As to `CCCCCCCCCC(=O)OCc1ccc(O)c(OC)c1` [VANILLYL DECANOATE], in the data set on Mus musculus [1], the ED50 is 15.6 mg/kg. The values for the Activity result in the data set filed under Mus musculus [2], in the data set filed under Mus musculus [3] and in the data set listed under Mus musculus [4] were “Non-toxic”, 25 and “Non-toxic”, respectively. The Ratio in the data set on Mus musculus [5] worked out at 0.65.

In the data set on Mus musculus [1], `CCCCCCCCCCCC(=O)OCc1ccc(O)c(OC)c1` [VANILLYL LAURATE] yielded a 50% effective dose (ED50) of 19.4 mg/kg. Moreover, the values for the Activity entry in the data set filed under Mus musculus [2], in the data set listed under Mus musculus [3] and in the data set filed under Mus musculus [4] were “Non-toxic”, 22 and “Non-toxic”, respectively. Besides, the Ratio in the data set with Mus musculus [5] was 0.52.
